Experimental findings from ChEMBL document CHEMBL1909630, “Azaxanthene based selective glucocorticoid receptor modulators: design, synthesis, and pharmacological evaluation of (S)-4-(5-(1-((1,3,4-thiadiazol-2-yl)amino)-2-methyl-1-oxopropan-2-yl)-5H-chromeno[2,3-b]pyridin-2-yl)-2-fluoro-N,N-dimethylbenzamide (BMS-776532) and its methylene homologue …” (J Med Chem, 2011) are described below.

In data set [1] the test system is Blood. As to the kind of experiment: Antiinflammatory activity in human whole blood assessed as inhibition of LPS-induced TNFalpha production after overnight incubation by ELISA. Type of data set: functional, tissue-based. An outline of the steps: (§1)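 Whole blood from two donors per experiment was collected into ACD-A. Compounds were added and the blood was incubated about 20 h at 37 °C under 5% CO2. Blood was then stimulated for 5 h with LPS (final 100 ng/mL, for TNFα) or IL-1β (final 10 ng/mL, for IL-8). Plasma TNFα or IL-8 was measured by ELISA. Efficacy was expressed as % of dexamethasone, and values are means of at least two experiments.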
(ELISA stands for enzyme-linked immunosorbent assay.)

Data set [2] relates to Blood. In words: Antiinflammatory activity in human whole blood assessed as inhibition of IL-1beta-induced IL-8 production after overnight incubation by ELISA relative to Dexamethasone. Type of data set: functional. The essentials:
as §1

Data set [3] deals with Rattus norvegicus. In words: Antiinflammatory activity in Freund's complete adjuvant-induced Lewis rat arthritis model assessed as reduction in paw swelling at 50 mg/kg/day, po qd for 21 days. Type of data set: functional, organism-based. An outline of the steps: (§2)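 Male Lewis rats were inoculated with Mycobacterium butyricum in incomplete Freund's adjuvant. Oral dosing was daily and preventative, running from day 0 to day 21. Onset and progression of arthritis were followed, and ED50 was estimated from the dose response.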

Data set [4] is described as follows: Clearance in Sprague-Dawley rat at 1 mg/kg, iv. Type of data set: ADME, organism-based. Details: dose 1 mg/kg, route intravenous. Conditions: in vivo. The essentials: (§3)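 Male Sprague-Dawley rats received a single intravenous (1 mg/kg) or oral (10 or 50 mg/kg) dose. Plasma pharmacokinetic parameters were derived from these profiles.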
Data set [5] is described as follows: AUC in Sprague-Dawley rat at 50 mg/kg, po. Conditions: plasma. Details: dose 50 mg/kg, route oral. Format: ADME, organism-based. The essentials: as §3
The nature of data set [6]: Tmax in Sprague-Dawley rat at 10 mg/kg, po. Type of data set: ADME, organism-based. Further details: dose 10 mg/kg, route oral. Conditions: in vivo. The essentials: as §3
The test system of data set [7] is Rattus norvegicus. In words: Antiinflammatory activity in Freund's complete adjuvant-induced Lewis rat arthritis model assessed as reduction in paw swelling at 25 mg/kg/day, po qd for 21 days. Type of data set: functional, organism-based. An outline of the steps:
as §2

The source made the active and inactive calls. No cut-off for these calls is given here.

Take `CN(C)C(=O)c1ccc(-c2ccc3c(n2)Oc2ccccc2[C@H]3C(C)(C)C(=O)Nc2nncs2)cc1F`: the EC50 in the data set on Blood [1] was determined as 830 nM. In addition, the Imax in the data set on Blood [2] amounted to 70%. The result in the data set with Rattus norvegicus [3] was Active. The clearance in data set [4] was determined as 49.5 mL/min/kg. This compound showed an AUC in data set [5] of 20200 ng·h/mL. Further, the Tmax in data set [6] is 1.3 h.
As to `CCN(C)C(=O)c1ccc(-c2ccc3c(n2)Oc2ccccc2[C@@H]3C(C)(C)C(=O)Nc2nncs2)cc1F`, in the data set with Blood [1], the half-maximal effective concentration (EC50) came out at 379 nM. In the data set with Blood [2], the Imax is 88%. Besides, in data set [4], the clearance is 34 mL/min/kg. Further, the AUC in data set [5] turned out to be 28100 ng·h/mL. In addition, the Tmax in data set [6] amounted to 1 h. Also, the result in the data set on Rattus norvegicus [7] was Active.

As usually defined, the EC50 is the concentration giving half of the maximal effect. As a reminder, the clearance is the volume of plasma or blood freed of the substance per unit of time. Low values mean inefficient removal, high ones efficient removal. As a reminder, the AUC is the area under the concentration-time curve, a measure of exposure. By Tmax is commonly meant the time from dosing to the highest level.
